Measured values taken from ChEMBL document CHEMBL1142696, “Design and synthesis of melanocortin peptides with candidacidal and anti-TNF-alpha properties” (2005).
Non-standard residues stand in square brackets, D forms with d. Residues, ends and D or L forms follow the SMILES beside them. d2Nal = N[C@H](Cc1ccc2ccccc2c1)C(=O)O

Assays:
Candida albicans = assay: Inhibition of Candida albicans colony forming units (CFU) at 1e-4 M compound; type: functional
Outline: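 Six C. albicans isolates (five clinical, ATCC 24433), grown 48 h at 32 °C in Sabouraud-dextrose broth, washed and held in distilled water. 1 × 10^6 cells exposed to peptide at 10^-4 M final, 2 h at 37 °C; water controls. Diluted, plated on blood agar for 48 h at 37 °C, colonies counted manually. Kill = 100 − (test CFU/control CFU × 100). Triplicates, two independent experiments.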

PBMC = assay: Inhibition of tumor necrosis factor alpha release by endotoxin stimulated human peripheral blood mononuclear cells at 1e-4 M; type: functional
Outline: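 Human PBMC from five normal donors, isolated by Ficoll-Hypaque density centrifugation, washed in PBS and kept in RPMI 1640 with HEPES, glutamine, 10% FCS and penicillin/streptomycin. Cells at 2.5 × 10^5 per well were held 24 h at 37 °C, 5% CO2 with E. coli 055:B5 endotoxin 1 ng/mL plus peptide 10^-4 M. Supernatant TNF-α measured by immunoassay; % inhibition versus saline control, mean ± SD.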

Row | Structure (SMILES) | Inhibition (Candida albicans) | Inhibition (PBMC)
1 | CC(C)[C@H](NC(=O)[C@H](Cc1ccccc1)NC(=O)[C@H](CCCCN)NC(=O)CNC(=O)[C@@H](N)Cc1c[nH]c2ccccc12)C(N)=O (H-WGKFV-NH2) | 5.7% | <10%
2 | CC(C)[C@H](NC(=O)[C@H](Cc1ccccc1)NC(=O)[C@H](CCCCN)NC(=O)CNC(=O)[C@H](Cc1c[nH]c2ccccc12)NC(=O)[C@H](CCCN=C(N)N)NC(=O)[C@@H](Cc1ccc2ccccc2c1)NC(=O)[C@@H](N)Cc1c[nH]cn1)C(N)=O (H-H[d2Nal]RWGKFV-NH2) | 99.8% | 18.7%
3 | CC(C)[C@H](NC(=O)[C@H](Cc1ccccc1)NC(=O)[C@H](CCCCN)NC(=O)CNC(=O)[C@H](C)NC(=O)[C@H](CCCN=C(N)N)NC(=O)[C@@H](Cc1ccc2ccccc2c1)NC(=O)[C@@H](N)Cc1c[nH]cn1)C(N)=O | 24.9% | 18.1%
4 | CC(C)[C@H](NC(=O)[C@@H]1CCCN1C(=O)[C@H](CCCCN)NC(=O)CNC(=O)[C@H](Cc1c[nH]c2ccccc12)NC(=O)[C@H](CCCN=C(N)N)NC(=O)[C@@H](Cc1ccc2ccccc2c1)NC(=O)[C@@H](N)Cc1c[nH]cn1)C(N)=O (H-H[d2Nal]RWGKPV-NH2) | 95.3% | 41.8%
5 | CC(C)[C@H](NC(=O)[C@H](Cc1ccccc1)NC(=O)[C@H](CCCCN)NC(=O)CNC(=O)[C@H](Cc1c[nH]c2ccccc12)NC(=O)[C@H](C)NC(=O)[C@@H](Cc1ccc2ccccc2c1)NC(=O)[C@@H](N)Cc1c[nH]cn1)C(N)=O | 95.7% | 23%
6 | CC(C)[C@H](NC(=O)[C@H](Cc1ccccc1)NC(=O)[C@H](CCCCN)NC(=O)CNC(=O)[C@H](Cc1c[nH]c2ccccc12)NC(=O)[C@H](CCCN=C(N)N)NC(=O)[C@H](C)NC(=O)[C@@H](N)Cc1c[nH]cn1)C(N)=O (H-HARWGKFV-NH2) | 49.9% | <10%
7 | CC(C)[C@H](NC(=O)[C@H](Cc1ccccc1)NC(=O)[C@H](CCCCN)NC(=O)CNC(=O)[C@H](Cc1c[nH]c2ccccc12)NC(=O)[C@@H](N)CCCN=C(N)N)C(N)=O (H-RWGKFV-NH2) | 19.3% | <10%
8 | CC(C)[C@H](NC(=O)[C@H](Cc1ccccc1)NC(=O)[C@H](CCCCN)NC(=O)CNC(=O)[C@H](Cc1c[nH]c2ccccc12)NC(=O)[C@H](CCCN=C(N)N)NC(=O)[C@H](N)Cc1ccc2ccccc2c1)C(N)=O | 51.4% | <10%
9 | CC(C)[C@H](NC(=O)[C@H](Cc1ccccc1)NC(=O)[C@@H](N)CCCCN)C(N)=O (H-Lys-Phe-Val-NH2) | 2.7% | <10%
10 | CC(C)[C@H](NC(=O)[C@H](Cc1ccccc1)NC(=O)[C@H](CCCCN)NC(=O)CNC(=O)[C@H](Cc1c[nH]c2ccccc12)NC(=O)[C@H](CCCN=C(N)N)NC(=O)[C@@H](Cc1ccc2ccccc2c1)NC(=O)[C@H](C)N)C(N)=O | 62.8% | <10%
11 | CC(C)[C@H](NC(=O)[C@H](Cc1ccccc1)NC(=O)[C@H](CCCCN)NC(=O)CNC(=O)[C@H](Cc1c[nH]c2ccccc12)NC(=O)[C@H](CCCNC(=N)N)NC(=O)[C@H](Cc1ccccc1)NC(=O)[C@@H](N)Cc1cnc[nH]1)C(N)=O (H-HFRWGKFV-NH2) | 90.8% | <10%
12 | CC(C)[C@H](NC(=O)[C@@H]1CCCN1C(=O)[C@H](CCCCN)NC(=O)CNC(=O)[C@H](Cc1c[nH]c2ccccc12)NC(=O)[C@H](CCCN=C(N)N)NC(=O)[C@H](Cc1ccccc1)NC(=O)[C@@H](N)Cc1c[nH]cn1)C(N)=O (H-HFRWGKPV-NH2) | 59.4% | 12.3%
13 | NC(=O)[C@H](Cc1c[nH]c2ccccc12)NC(=O)[C@H](CCCN=C(N)N)NC(=O)[C@@H](Cc1ccc2ccccc2c1)NC(=O)[C@@H](N)Cc1c[nH]cn1 | 43% | 13.9%
14 | CC(C)[C@H](NC(=O)[C@H](Cc1ccccc1)NC(=O)[C@H](CCCCN)NC(=O)CN)C(N)=O (H-GKFV-NH2) | 5% | <10%
